We go through 15 compounds from ChEMBL document CHEMBL2385031, “Design, synthesis, and initial evaluation of a high affinity positron emission tomography probe for imaging matrix metalloproteinases 2 and 9” (J Med Chem, 2013).

The nature of series [1]: Drug excretion in C57BL/6 mouse urine at 650 MBq/mL after 15 to 60 mins by UPLC analysis. Type of series: ADME, tissue-based. The settings on record: in the assay text read “after 60 mins” for “after 15 to 60 mins”, read-out: Drug excretion. In short, it runs like this: (§1)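 C57BL/6 mice given 150 μL of 650 MBq/mL (17.5 mCi/mL) 18F-labelled tracer each; killed by decapitation at 15, 30 and 60 min post-injection. Blood and urine collected, proteins precipitated with twice the volume of ice-cold acetonitrile, centrifuged; supernatants analysed by radio-UPLC for intact tracer versus metabolites.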

In series [2] the test system is Plasma. The experiment in a line: Metabolic stability in rat plasma at 60 Mbq up to 2 hrs by UPLC analysis. In kind it is ADME, cell-free. The gist of the method:
(§2)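 About 60 MBq formulated 18F-tracer (5% ethanol in PBS) added to ~0.5 mL plasma, split into six aliquots. Zero-time sample quenched immediately with methanol; others incubated at 37 °C with shaking and quenched with ice-cold methanol at 5, 30, 60, 90, 120 min. Proteins removed by centrifugation at 10000g, 10 min; supernatants analysed by UPLC.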

Series [3] relates to Plasma. The experiment in a line: Metabolic stability in human plasma at 60 Mbq up to 2 hrs by UPLC analysis. In kind it is ADME, cell-free. The gist of the method:
as §2

Series [4] is described as follows: Drug uptake in C57BL/6 mouse urinary bladder at 5.3 MBq, iv by PET/CT imaging. Type of series: ADME, organism-based. The settings on record: in vivo. In short, it runs like this:
(§3)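 Single C57BL/6 mouse, 5.3 MBq 18F-tracer via tail vein, isoflurane 2−3% in oxygen/air, body kept at 37 °C. Small-animal PET/CT, two-bed static acquisition: anterior 8−22 min, posterior 23−38 min post-injection; images averaged 8−38 min.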

A further series has as its system Blood. The experiment in a line: Drug metabolism in C57BL/6 mouse blood assessed as compound remaining at 650 MBq/mL after 15 to 60 mins by UPLC analysis. Type of series: ADME, tissue-based. In short, it runs like this: as §1
The next series concerns Bone. The experiment in a line: Drug uptake in C57BL/6 mouse bone at 5.3 MBq, iv by PET/CT imaging. In kind it is ADME, organism-based, Bone element. The settings on record: in vivo. The gist of the method: as §3
For series [5], the target named is Matrix metalloproteinase-9 (Homo sapiens, UniProt P14780). In words: Inhibition of human full length MMP9 using Mca-Pro-Leu-Gly-Leu-Dpa(Dnp)-Ala-Arg-NH2 as substrate measured up to 120 mins by fluorescence assay. In short, it runs like this: (§4)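 Recombinant full-length human enzyme activated with APMA, used at 0.1 nM final in 50 mM Tris/HCl pH 7.5, 10 mM CaCl2, 150 mM NaCl, 0.05% Brij-35. Inhibitor added from DMSO (e.g., 1 nM to 30 μM). Activity read as initial slope of fluorescence rise from cleavage of an internally quenched fluorogenic substrate; IC50 derived.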
Matrix metalloproteinase-9, sequence (P14780 whole entry): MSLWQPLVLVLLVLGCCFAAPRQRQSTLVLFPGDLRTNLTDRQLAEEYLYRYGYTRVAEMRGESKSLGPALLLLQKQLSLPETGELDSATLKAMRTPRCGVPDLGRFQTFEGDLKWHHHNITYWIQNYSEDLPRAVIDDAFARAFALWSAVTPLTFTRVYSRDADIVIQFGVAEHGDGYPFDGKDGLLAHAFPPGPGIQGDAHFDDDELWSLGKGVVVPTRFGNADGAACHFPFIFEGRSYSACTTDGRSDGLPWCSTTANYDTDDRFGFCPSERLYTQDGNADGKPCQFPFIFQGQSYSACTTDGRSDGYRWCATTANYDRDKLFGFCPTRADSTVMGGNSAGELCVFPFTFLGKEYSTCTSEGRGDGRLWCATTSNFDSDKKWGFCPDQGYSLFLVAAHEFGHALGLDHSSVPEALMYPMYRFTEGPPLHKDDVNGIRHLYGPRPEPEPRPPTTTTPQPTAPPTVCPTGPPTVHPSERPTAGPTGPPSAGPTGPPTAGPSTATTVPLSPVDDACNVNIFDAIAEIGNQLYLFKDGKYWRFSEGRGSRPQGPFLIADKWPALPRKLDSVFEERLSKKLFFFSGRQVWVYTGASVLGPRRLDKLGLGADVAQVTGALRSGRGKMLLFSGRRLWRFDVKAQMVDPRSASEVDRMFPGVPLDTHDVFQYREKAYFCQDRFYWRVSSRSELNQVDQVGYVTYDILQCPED

Series [6] deals with 72 kDa type IV collagenase (Homo sapiens, UniProt P08253). The experiment in a line: Inhibition of human full length MMP2 using Mca-Pro-Leu-Gly-Leu-Dpa(Dnp)-Ala-Arg-NH2 as substrate measured up to 120 mins by fluorescence assay. In short, it runs like this: as §4
72 kDa type IV collagenase, sequence (P08253 whole entry): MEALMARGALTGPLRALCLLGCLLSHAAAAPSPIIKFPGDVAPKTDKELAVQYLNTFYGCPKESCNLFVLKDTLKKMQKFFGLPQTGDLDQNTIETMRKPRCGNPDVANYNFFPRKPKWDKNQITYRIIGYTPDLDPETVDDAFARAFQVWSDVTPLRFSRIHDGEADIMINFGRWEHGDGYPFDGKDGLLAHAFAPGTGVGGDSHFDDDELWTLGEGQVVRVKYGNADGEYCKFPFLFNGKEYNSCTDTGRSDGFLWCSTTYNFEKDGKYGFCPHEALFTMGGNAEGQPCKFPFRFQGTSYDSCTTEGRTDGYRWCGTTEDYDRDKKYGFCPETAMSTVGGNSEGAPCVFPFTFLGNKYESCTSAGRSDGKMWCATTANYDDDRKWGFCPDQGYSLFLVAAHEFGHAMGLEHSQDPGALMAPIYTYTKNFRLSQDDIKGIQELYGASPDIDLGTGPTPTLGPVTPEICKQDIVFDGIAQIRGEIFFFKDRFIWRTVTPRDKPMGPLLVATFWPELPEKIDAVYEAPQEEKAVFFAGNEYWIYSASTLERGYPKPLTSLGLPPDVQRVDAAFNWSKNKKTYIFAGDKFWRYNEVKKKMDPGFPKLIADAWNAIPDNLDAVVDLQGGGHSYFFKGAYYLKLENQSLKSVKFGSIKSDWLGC
Another series deals with T1, Interstitial collagenase (Homo sapiens, UniProt P03956).
T1 sequence (P03956 whole entry): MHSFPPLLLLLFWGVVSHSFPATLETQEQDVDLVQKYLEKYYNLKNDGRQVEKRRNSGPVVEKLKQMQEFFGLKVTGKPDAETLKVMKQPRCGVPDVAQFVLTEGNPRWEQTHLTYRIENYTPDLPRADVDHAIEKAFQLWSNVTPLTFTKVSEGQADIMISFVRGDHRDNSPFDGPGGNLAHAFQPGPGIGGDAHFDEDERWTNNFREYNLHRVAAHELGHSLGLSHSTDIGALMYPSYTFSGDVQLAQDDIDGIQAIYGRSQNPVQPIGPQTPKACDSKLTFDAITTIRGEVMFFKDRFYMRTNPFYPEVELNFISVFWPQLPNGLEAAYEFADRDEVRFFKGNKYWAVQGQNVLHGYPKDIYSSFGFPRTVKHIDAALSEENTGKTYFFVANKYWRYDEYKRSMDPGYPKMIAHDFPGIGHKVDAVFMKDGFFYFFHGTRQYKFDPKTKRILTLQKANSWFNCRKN
The experiment in a line: Inhibition of MMP1 (unknown origin).

Where only a bound is given, the exact number is not on record here.

Regarding `O=C(Nc1ccc(S(=O)(=O)N[C@H](Cc2c[nH]c3ccccc23)C(=O)O)cc1)c1ccc([18F])cc1`, the dose excreted in series [1] came to 85%. Besides, the Stability entry with Plasma [2] and with Plasma [3] was “Stable” each time. The Drug uptake result in series [4] is “Active”; with Bone it was “Not Active”. The Drug metabolism entry in the series on Blood is “Not Active”.
For the compound `COc1ccc(C(=O)Nc2ccc(S(=O)(=O)N[C@H](Cc3c[nH]c4ccccc34)C(=O)O)cc2)cc1`, the IC50 in series [5] was 0.011 µM; in series [6], < 0.001 µM.
For `O=C(Nc1ccc(S(=O)(=O)N[C@H](Cc2c[nH]c3ccccc23)C(=O)O)cc1)c1ccnc(F)c1`, in that order: 0.078 µM and 0.014 µM.
On to `COc1ccc(Oc2ccc(S(=O)(=O)N[C@H](Cc3c[nH]c4ccccc34)C(=O)O)cc2)cc1`, for which the IC50 is 0.1 µM in series [5] and 0.0036 µM in series [6].
For `CC(C)COc1ccc(C(=O)Nc2ccc(S(=O)(=O)N[C@H](Cc3c[nH]c4ccccc34)C(=O)O)cc2)cc1`, in that order: 0.46 µM and < 0.001 µM.
Turning to `O=C(Nc1ccc(S(=O)(=O)N[C@H](Cc2c[nH]c3ccccc23)C(=O)O)cc1)c1ccc(F)cc1`, the IC50 is > 1 µM on Interstitial collagenase, 0.007 µM in [5] and 0.0018 µM in series [6].
Regarding `O=C(Nc1ccc(S(=O)(=O)N[C@H](Cc2c[nH]c3ccccc23)C(=O)O)cc1)c1cc(F)ccn1`, the IC50 in series [5] was determined as 0.038 µM; in series [6], 0.0052 µM.
As to `O=C(Nc1ccc(S(=O)(=O)N[C@H](Cc2c[nH]c3ccccc23)C(=O)O)cc1)c1ccc(F)nc1`, the IC50 against Interstitial collagenase was > 1 µM; in series [5], 0.017 µM; in series [6] it was 0.007 µM.
Regarding `O=C(Nc1ccc(S(=O)(=O)N[C@H](Cc2c[nH]c3ccccc23)C(=O)O)cc1)c1ccc(Br)cc1`, the results for the IC50 (on Interstitial collagenase; in series [5]; in series [6]) were > 1 µM, 0.001 µM and 0.0009 µM, respectively.
In the case of `COc1ccc(-c2ccc(S(=O)(=O)N[C@H](Cc3c[nH]c4ccccc34)C(=O)O)cc2)cc1`, the results for the IC50 in series [5] and in [6] were 0.028 µM and 0.0048 µM, respectively.
As to `O=C(Nc1ccc(S(=O)(=O)N[C@H](Cc2c[nH]c3ccccc23)C(=O)O)cc1)c1cccnc1F`, the IC50 in series [5] is > 1 µM; in series [6], 0.141 µM.
Take `O=C(Nc1ccc(S(=O)(=O)N[C@H](Cc2c[nH]c3ccccc23)C(=O)O)cc1)c1ccc(I)cc1`: the IC50 is 0.0011 µM in [5] and < 0.001 µM in series [6].
The like results for `O=C(O)[C@@H](Cc1c[nH]c2ccccc12)NS(=O)(=O)c1ccc(-c2ccc(Cl)cc2)cc1` were, in that order, 0.23 µM and 0.0058 µM.
In the case of `CC(C)Oc1ccc(C(=O)Nc2ccc(S(=O)(=O)N[C@H](Cc3c[nH]c4ccccc34)C(=O)O)cc2)cc1`, the IC50 was 0.097 µM in [5] and < 0.001 µM in series [6].
For the compound `O=C(Nc1ccc(S(=O)(=O)N[C@H](Cc2c[nH]c3ccccc23)C(=O)O)cc1)c1ccc(OC(F)(F)F)cc1`, the values for the IC50 in series [5] and in series [6] were 0.021 µM and 0.0048 µM, respectively.

By IC50 is commonly meant the concentration at which inhibition is half-maximal. Higher therefore signals weaker potency.
